SMILES strings stand for the structures.

A short description of this data set: Toxicity liver stage against HepG2, at 10uM. The class given is cell-based. On the set-up: test concentration 10 uM, cell line HepG2-A16-CD81EGFP. To be noted: human, HepG2-A16-CD81EGFP cells; read-out: INHIBITION
In a few lines:
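Uninfected HepG2-A16-CD81EGFP cells, 3 × 10^3 per well, 1536-well, plated on prespotted compound at 10 μM final, parasite-free screening media added to match infected plates; puromycin 10 μM positive, DMSO 0.5% negative; run in parallel with 48 h PbLuc assay at 37 °C, 5% CO2; viability by CellTiter-Glo luminescence, normalized to controls.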
As for `CC(C)c1nc(C(=O)N(C)c2ccc(Br)cn2)cs1`, the cytotoxicity at 10 µM was found to be 7.84%.
For `CCCN(Cc1ccccc1C)C(CC)CO` (stereo not drawn) the value was -6.08%.
For `Cc1ccccc1C(=O)NCC(O)c1ccc(F)c(F)c1` (stereo not drawn), the cytotoxicity at 10 µM is -10.1%.
For the molecule `Cc1nc(C)n(CC2CCCN2Cc2ncc(C(C)(C)C)o2)n1` (stereo not drawn), the cytotoxicity at 10 µM is -5.53%.
Turning to `CC(=O)Nc1ccc(Oc2cccc(CN3CCCC3)c2)cc1`, the cytotoxicity at 10 µM was -14%.
As for `COc1cccc(CN2CCCC3(CCN(C(CO)CO)C3)C2)c1` (stereo not drawn), the cytotoxicity at 10 µM was -5.96%.
Turning to `Cc1nc2c(C)cccc2cc1C(=O)N1CCC2(CCCNC2)C1` (stereo not drawn), the cytotoxicity at 10 µM is -10.3%.
Consider `O=C1OCCN1Cc1cccc(C(F)(F)F)c1F`, for which the cytotoxicity at 10 µM is -0.524%.
Regarding `CC(C)N1Cc2c(C(=O)N3CCN(C)CC3)nn(C)c2C1`, the cytotoxicity at 10 µM was -104%.
With `CCOc1cc(C)nc(N2CCN(C(=O)c3csnn3)CC2)n1`, the cytotoxicity at 10 µM stood at 2.85%.
For `CC(C)C(NCc1ccc(Cn2cncn2)cc1)c1ccccc1` (stereo not drawn) the value was 4.1%; for `CCCc1nc(C(=O)NCCN2CCC(c3ccccc3C)C2)cs1` (stereo not drawn), -37.9%.
`N#Cc1cccnc1N1CCN(C(=O)CCC(=O)c2cccs2)CC1`: the cytotoxicity at 10 µM is -8.7%.
For `Cc1cnn(CC2CCCCN2Cc2ncc(C(C)(C)C)o2)c1` (stereo not drawn) the value was -3.44%.
As to `OCCNc1cc(N2CCN(Cc3ccccc3)C(CCO)C2)ncn1` (stereo not drawn), the cytotoxicity at 10 µM worked out at 6.45%.
Consider `COc1ccccc1OC1CCN(C(=O)c2c[nH]c(=O)[nH]c2=O)CC1`, for which the cytotoxicity at 10 µM turned out to be 8.45%.
Under `Cn1ccnc1-c1noc(NCc2ccc(Cl)cc2)n1` stands -9.46%.
As for `CSC(C)C(=O)N1CCN(CCO)CC1` (stereo not drawn), the cytotoxicity at 10 µM is -6.69%.
For the molecule `CC(CNC(=O)c1ccon1)Oc1cccc(Br)c1` (stereo not drawn), the cytotoxicity at 10 µM was -1.52%.
On to `CN(C)CCOCc1ncn2c1CN(c1ncc(F)cn1)CCC2`, for which the cytotoxicity at 10 µM is 15%.
Consider `CN(C)[C@H]1CCCCN(C(=O)CCc2csc(N)n2)C1`, for which the cytotoxicity at 10 µM was -7.59%.
Regarding `O=C(C1CCOC1)N1CCN(Cc2ccc3c(c2)CCO3)CC1` (stereo not drawn), the cytotoxicity at 10 µM stood at 0.28%.
For `Cc1ccccc1NC1CCN(C(=O)CCc2ccco2)CC1` the value was -16.2%.
Turning to `CSc1ccccc1C(=O)N(C)C1CCCN(CCc2ccccc2)C1` (stereo not drawn), the cytotoxicity at 10 µM was -8.52%.
On to `Cc1ccc(CN(C)C(=O)CN2CCc3ccccc3C2)o1`, for which the cytotoxicity at 10 µM was -6.9%.
Under `O=C(NC1CC(=O)N(C2CC2)C1)c1cccs1` (stereo not drawn) stands 17.5%.
Under `CCCN(CCS(C)(=O)=O)C1CCc2ccccc2C1` (stereo not drawn) stands -5.08%.
In the case of `CN1CCOC(CNC(=O)C2(c3cccc(Cl)c3)CC2)C1` (stereo not drawn), the cytotoxicity at 10 µM is -3.03%.
Under `O=c1ccc2c(n1Cc1cccnc1)CCC(NCc1cccnc1)C2` (stereo not drawn) stands 19.2%; under `N#Cc1c(F)cccc1NCCCOCC1CCOCC1`, -1.25%.
Regarding `COc1ccc(C2CCCN2c2cnc3ccccc3n2)c(OC)c1` (stereo not drawn), the cytotoxicity at 10 µM was determined as 7.54%.
For `CCCNC(=O)c1[nH]nc(C2CC2)c1Br` the value was -0.587%; for `c1cc(-c2ccc3nc(C4CCN(CC5CC5)CC4)nn3c2)ccn1`, -0.966%.
For `CC(O)CNCc1ccccc1C(F)(F)F` (stereo not drawn), the cytotoxicity at 10 µM was -3.3%.
As for `O=C(c1cncnc1)N1CCCC(c2nccs2)C1` (stereo not drawn), the cytotoxicity at 10 µM worked out at 6.55%.
On to `Cc1cc(C(=O)N2CCOC[C@H](Oc3cnccn3)C2)c(C(F)(F)F)o1`, for which the cytotoxicity at 10 µM was -1.13%.
For `Cc1ccc(N2CC3(CCN(C(=O)c4ccoc4)C3)C2)nn1` the value was -11.6%; for `CCc1nc(C2CCCN2Cc2nccn2Cc2ccccc2)no1` (stereo not drawn), 0.89%; for `Fc1ccc(C2CN(CCc3ccncc3)CCO2)cc1` (stereo not drawn), 11%.
For the molecule `Cc1csc(CN2CC[C@H]3O[C@H](C(=O)Nc4cccnc4)CC[C@H]32)n1`, the cytotoxicity at 10 µM was -47.1%.
For `CCc1nc(CN(C)C2CCN(CCS(C)(=O)=O)C2)no1` (stereo not drawn) the value was 4.45%; for `CC(C)Cc1cc(CN2C[C@@H]3CC[C@H]2CN(Cc2cscn2)C3)n[nH]1`, -2.03%; for `Cn1ncc2c1CCCC2NCc1cccc2c1OCCCO2` (stereo not drawn), -9.86%.
Under `CC1(C)C(C(=O)NCCC2CN(Cc3c[nH]cn3)CCO2)C1(C)C` (stereo not drawn) stands -3.67%.
For `Cc1cc(C)c(CNC(=O)c2ccc3c(c2)CCC3)c(=O)[nH]1` the value was 0.983%.
`CCc1ncc(C(=O)NCCNc2ncnc3sccc23)s1`: the cytotoxicity at 10 µM stood at 49.6%.
Consider `Cc1csc(C2CCCCN2C(=O)c2cc(C)n(C)n2)n1` (stereo not drawn), for which the cytotoxicity at 10 µM is -17.9%.
Under `Cc1oc(NC(=O)C(C)N2CCN(CCO)CC2)c(C#N)c1C` (stereo not drawn) stands -13.6%.
As to `C=C(C)CN1CCC(c2n[nH]c(C3CC3)n2)CC1`, the cytotoxicity at 10 µM was -1.92%.
With `c1ccc(OCc2nc(CNCCn3cccn3)cs2)cc1`, the cytotoxicity at 10 µM was determined as 7.53%.
Regarding `O=C(NCCNC(=O)c1scnc1Cl)c1ccccc1Cl`, the cytotoxicity at 10 µM is -0.524%.
With `Cn1ccnc1CN1CCC2(CC(=O)N(c3ccccn3)C2)C1` (stereo not drawn), the cytotoxicity at 10 µM was -74.6%.
Under `CC(C)OCCCNC(=O)NCc1cccc(-n2ccnc2)c1` stands 18.5%; under `Cc1nonc1CNC(=O)C(C)Oc1cccc(F)c1` (stereo not drawn), 1.22%.
As for `Cn1ccc(C(=O)N2CCCC2c2cc[nH]n2)n1` (stereo not drawn), the cytotoxicity at 10 µM is -1.26%.
Under `CC(C)Cn1cncc1CNC(=O)c1cccc(Cn2cccn2)c1` stands -3.12%; under `Cc1nsc(NC(=O)N2CCc3sccc3C2)n1`, 18.5%; under `Cc1cc(CN2CCN(C(=O)C(C(C)C)n3cncn3)CC2)no1` (stereo not drawn), -9.88%.
Turning to `Cc1c(Cl)cccc1S(=O)(=O)NCC(O)c1cccn1C` (stereo not drawn), the cytotoxicity at 10 µM is -5.15%.
For `CC(NC(=O)NCc1cc[nH]n1)c1ccc2c(c1)CCC(=O)N2` (stereo not drawn) the value was -9.37%; for `CC(c1ccccc1F)N(C(=O)CSCC(N)=O)C1CC1` (stereo not drawn), -54.9%; for `Cc1ccc(-c2cc(N)c(=O)n(CC(=O)NCC3CCCCC3)n2)s1`, 2.44%.
For the molecule `COC[C@@H]1CC[C@H]2[C@H](CCN2S(=O)(=O)c2ccc(F)cc2)O1`, the cytotoxicity at 10 µM was -2.76%.
For `CN(C)S(=O)(=O)N1CCC[C@]2(C[C@@H](Oc3ncccc3F)CO2)C1` the value was -82.2%.
Take `O=C(C1CCCC1)N1CC(c2nc(Cc3ccccc3)no2)C1`: the cytotoxicity at 10 µM turned out to be 4.84%.
Under `CC(C)c1nnc(NCc2cc3n(n2)CCN(C2CCCCC2)C3)s1` stands -4.63%; under `Oc1cccc(CN2CCN(C3CCc4ccccc4C3)CC2)c1` (stereo not drawn), 6.42%.
As to `Cc1noc(C)c1CN1CCN(CC2CC2)c2ncccc2C1`, the cytotoxicity at 10 µM was 5.56%.
Take `CCN(CCNC(=O)c1ccccc1Br)C1CC1`: the cytotoxicity at 10 µM is 3.32%.
For `CC(C)CNC(=O)C1=NOC2(CCN(Cc3ccoc3)C2)C1` (stereo not drawn), the cytotoxicity at 10 µM was -3.42%.
Under `O=C(c1ccnc(NC2CC2)c1)N1CCCC1c1cccc(Br)c1` (stereo not drawn) stands -6.58%; under `Cc1cc(Nc2cnccn2)nc(C2CCCN(CCO)C2)n1` (stereo not drawn), -5.87%.
With `O=C(c1ccsc1)N1C[C@@H]2C[C@@H](c3nnc(C4CC4)o3)O[C@@H]2C1`, the cytotoxicity at 10 µM was -6.15%.
For `CN(CCc1ccccc1)Cc1cc(C(=O)N2CCSCC2)no1`, the cytotoxicity at 10 µM was determined as 3.88%.
Under `Cn1cccc1C(O)CNC(=O)c1cccc(Cl)c1` (stereo not drawn) stands -1.94%.
Under `O=C(NC1CC1)N1CCOC2(CCCN(c3cccc(F)c3)C2)C1` (stereo not drawn) stands 4.23%.
`c1cnc(N2CCC(NCc3cnc(C4CCC4)s3)CC2)nc1`: the cytotoxicity at 10 µM was 4.24%.
For `CC(O)(CNC(=O)NCCc1ccc2c(c1)CCO2)c1ccsc1` (stereo not drawn) the value was 7.4%; for `Cc1nc(CN2C(=O)C[C@H]3[C@H]2CCN3C2CCOCC2)cs1`, -7.87%.
For `O=C1C(NCc2cccc(O)c2)CCN1Cc1ccccc1` (stereo not drawn) the value was -0.539%.
With `Cc1noc(C)c1CN1CCOCC12CCN(c1nccs1)CC2`, the cytotoxicity at 10 µM is -104%.
In the case of `Cn1c(-c2ccccc2Cl)nc2cc(C(=O)NCC3(CO)CC3)cnc21`, the cytotoxicity at 10 µM is -4.33%.
In the case of `CC(C)(O)CCc1cccc(C(=O)N[C@H](C(N)=O)c2ccccc2)c1`, the cytotoxicity at 10 µM was -4.21%.
With `CC(C)C(C)N(C)Cc1nnc(-c2ccc(Br)s2)o1` (stereo not drawn), the cytotoxicity at 10 µM was -1.65%.
Under `c1ncc(-c2cn(CCSc3cnn[nH]3)nn2)cn1` stands -41.7%; under `Cn1cc(C2CCCN2CCC(=O)N2CCc3sccc3C2)cn1` (stereo not drawn), -8.25%.
For the molecule `CCNC(=O)N1C[C@@H]2OCC(=O)N(CC3CC3)[C@@H]2C1`, the cytotoxicity at 10 µM came to 0.434%.
Under `N#CC1(C(=O)N2C[C@@H]3CC[C@H]2CN(Cc2ccncc2)C3)CCOCC1` stands -11.9%; under `CC(=O)N1CCN(c2cncc(C3CCNCC3)n2)CC1`, 16.8%; under `CCNC(=O)[C@@H]1CCCN1[C@@H](C(=O)NC)c1ccccc1OC`, -4.51%.
Under `Cc1cc(N2CCN(CC(=O)N(C)C)CC2)nc(-c2ccncc2)n1` stands -3.96%; under `CC1=C[C@@H](CC#N)[C@H](C(C)C)C[C@H]1CC(=O)N1CCN(CCO)CC1`, 4.62%; under `CN(C)c1ncccc1CNS(=O)(=O)c1ccc(C(N)=O)cc1`, -4.08%.
For `Cc1cccc(-c2c[nH]c(C3CCCN3C(=O)c3cc(C)n[nH]3)n2)c1` (stereo not drawn) the value was 4%; for `COCCN1C(=O)[C@@H]2CC[C@H]1CN(C(=O)CCc1n[nH]c(C)c1C)C2`, 13.5%.
`CCCC(O)CNc1cncc(Br)c1` (stereo not drawn): the cytotoxicity at 10 µM turned out to be 22.2%.
Under `CN1CC2(CCN(C(=O)c3cc(-n4cccn4)ccc3Cl)CC2)OC1=O` stands 2.3%; under `CCOc1cc(CNC(=O)c2cc(-c3ccccn3)no2)ccn1`, 1.63%.
